From ChEMBL document CHEMBL1124678, “New anticancer agents: alterations of the carbamate group of ethyl (5-amino-1,2-dihydro-3-phenylpyrido[3,4-b]pyrazin-7-yl)car bamates” (J Med Chem, 1989)
pIC50: −log10 of the molar value.

Columns and labels:
[1] = tested on: L1210; experiment: The compound was tested in vitro for growth of inhibitory activity against lymphoid leukemia L1210 cells; assay type: functional, cell-based, Mus musculus
In short: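 Cultured L1210 lymphoid leukemia cells exposed to agent for 48 h; proliferation measured against untreated control growth. IC50 is the nanomolar concentration holding growth to 50% of control; some values averaged from two determinations.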

[2] = tested on: L1210; experiment: Mitotic index (fraction of cells in mitosis divided by total cells ) for cultured lymphoid leukemia L1210 cells; assay type: functional, Mus musculus
In short: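 Cultured L1210 lymphoid leukemia cells exposed to agent for 12 h; mitotic index scored as fraction of cells in mitosis over total cells. Value is the nanomolar concentration giving a mitotic index of 0.5 (MI0.5).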

[3] = tested on: P388; experiment: Increase in the life span of mice implanted with lymphocytic leukemia P388 at the highest nontoxic dose of 1 mg/Kg given to the compound intraperitoneally; assay type: functional; conditions: Mus musculus, P388, ip
[4] = tested on: P388; experiment: Increase in the life span of mice implanted with lymphocytic leukemia P388 at the highest nontoxic dose of 25 mg/Kg given to the compound intraperitoneally; assay type: functional; conditions: Mus musculus, P388, ip
[5] = tested on: P388; experiment: Increase in the life span of mice implanted with lymphocytic leukemia P388 at the highest nontoxic dose of 2 mg/Kg given to the compound intraperitoneally; assay type: functional; conditions: Mus musculus, P388, ip
[6] = tested on: P388; experiment: Increase in the life span of mice implanted with lymphocytic leukemia P388 at the highest nontoxic dose of 1.5 mg/kg given to the compound intraperitoneally; assay type: functional; conditions: Mus musculus, P388, ip, route intraperitoneal
[7] = tested on: P388; experiment: Increase in the life span of mice implanted with lymphocytic leukemia P388 at the highest nontoxic dose of 200 mg/Kg given to the compound intraperitoneally on day 1; assay type: functional; conditions: Mus musculus, P388, ip, 24 h
[8] = tested on: P388; experiment: Increase in the life span of mice implanted with lymphocytic leukemia P388 at the highest nontoxic dose of 0.5 mg/Kg given to the compound intraperitoneally; assay type: functional; conditions: Mus musculus, P388, ip
[9] = tested on: P388; experiment: Increase in the life span of mice implanted with lymphocytic leukemia P388 at the highest nontoxic dose of 200 mg/Kg given to the compound intraperitoneally; assay type: functional; conditions: Mus musculus, P388, ip
[10] = tested on: P388; experiment: Increase in the life span of mice implanted with lymphocytic leukemia P388 at the highest nontoxic dose of 50 mg/Kg given to the compound intraperitoneally; assay type: functional; conditions: Mus musculus, P388, ip
[11] = tested on: P388; experiment: Increase in the life span of mice implanted with lymphocytic leukemia P388 at the highest nontoxic dose of 12 mg/Kg given to the compound intraperitoneally; assay type: functional; conditions: Mus musculus, P388, ip

Row | Structure (SMILES) | pIC50 ([1]; Mus musculus, L1210) | MI0.5 [2] | other results
1 | CCOC(=O)Nc1cc2c(c(N)n1)N=C(c1ccccc1)C(C)N2.Cl (stereo not given) | 9.29 | 1.5 nM | ILS at 1 mg/kg [3]: 75%
2 | CC1Nc2cc(N)nc(N)c2N=C1c1ccccc1 (stereo not given) | 6.30 | 850 nM | –
3 | COC(=O)Nc1cc2c(c(N)n1)N=C(c1ccccc1)C(C)N2 (stereo not given) | 9.27 | 0.8 nM | ILS at 1 mg/kg [3]: 88%
4 | CCOC(=O)Nc1cc2c(c(NC(C)=O)n1)N=C(c1ccccc1)CN2 | 8.07 | 23 nM | ILS at 25 mg/kg [4]: 49%
5 | CCOC(=O)Nc1cc2c(c(N)n1)N=C(c1ccccc1)CN2 | – | 2.8 nM | ILS at 2 mg/kg [5]: 51%
6 | COc1cc2c(c(OC)c1OC)-c1ccc(OC)c(=O)cc1[C@@H](NC(C)=O)CC2 [COLCHICINE] | 8.19 | 21 nM | –
7 | CC[C@]1(O)C[C@H]2CN(CCc3c([nH]c4ccccc34)[C@@](C(=O)OC)(c3cc4c(cc3OC)N(C=O)[C@H]3[C@@](O)(C(=O)OC)[C@H](OC(C)=O)[C@]5(CC)C=CCN6CC[C@]43[C@@H]65)C2)C1 [VINCRISTINE] | 8.47 | 11 nM | ILS at 1.5 mg/kg [6]: 122%
8 | Nc1nc(NC(=O)OC2CCCCC2)cc2c1N=C(c1ccccc1)CN2 | 6.64 | 260 nM | ILS at 200 mg/kg [7]: 0%
9 | CCOC(=O)Nc1cc2c(c(N)n1)N=C(c1ccccc1)C(C)N2.O=S(=O)(O)CCO (stereo not given) | – | 0.74 nM | pIC50 ([1]; l1210): 9.27; ILS at 0.5 mg/kg [8]: 46%
10 | CCOC(=O)Nc1nc(NC(=O)OCC)c2c(c1N)NC(C)C(c1ccccc1)=N2 (stereo not given) | < 6.52 | – | ILS at 200 mg/kg [9]: 0%
11 | Nc1nccc2c1N=C(c1ccccc1)CN2 | 5.55 | >10000 nM | ILS at 50 mg/kg [10]: 0%
12 | CC1Nc2cc(NC(=O)OCc3ccccc3)nc(N)c2N=C1c1ccccc1 (stereo not given) | 7.20 | – | –
13 | CCC(C)OC(=O)Nc1cc2c(c(N)n1)N=C(c1ccccc1)C(C)N2 (stereo not given) | 8.92 | – | ILS at 12 mg/kg [11]: 60%
14 | CNC(=O)Nc1cc2c(c(N)n1)N=C(c1ccccc1)C(C)N2 (stereo not given) | 7.70 | – | ILS at 12 mg/kg [11]: 0%
15 | CC(=O)Nc1cc2c(c(NC(C)=O)n1)N=C(c1ccccc1)C(C)N2C(C)=O (stereo not given) | < 7.00 | – | –
